Calls of active or inactive are those of the source. The calls are words filed in the database; no cut-off is given here.
Key:
Type in all cases: cell-based
Toll-like receptor 8 = molecular target: T1, Toll-like receptor 8 (Homo sapiens, UniProt Q9NR97); test: Agonist activity at human TLR8 expressed in HEK293 cells assessed as induction of NF-kappaB activity by secreted alkaline phosphatase reporter gene assay
T1 sequence (Q9NR97 whole entry): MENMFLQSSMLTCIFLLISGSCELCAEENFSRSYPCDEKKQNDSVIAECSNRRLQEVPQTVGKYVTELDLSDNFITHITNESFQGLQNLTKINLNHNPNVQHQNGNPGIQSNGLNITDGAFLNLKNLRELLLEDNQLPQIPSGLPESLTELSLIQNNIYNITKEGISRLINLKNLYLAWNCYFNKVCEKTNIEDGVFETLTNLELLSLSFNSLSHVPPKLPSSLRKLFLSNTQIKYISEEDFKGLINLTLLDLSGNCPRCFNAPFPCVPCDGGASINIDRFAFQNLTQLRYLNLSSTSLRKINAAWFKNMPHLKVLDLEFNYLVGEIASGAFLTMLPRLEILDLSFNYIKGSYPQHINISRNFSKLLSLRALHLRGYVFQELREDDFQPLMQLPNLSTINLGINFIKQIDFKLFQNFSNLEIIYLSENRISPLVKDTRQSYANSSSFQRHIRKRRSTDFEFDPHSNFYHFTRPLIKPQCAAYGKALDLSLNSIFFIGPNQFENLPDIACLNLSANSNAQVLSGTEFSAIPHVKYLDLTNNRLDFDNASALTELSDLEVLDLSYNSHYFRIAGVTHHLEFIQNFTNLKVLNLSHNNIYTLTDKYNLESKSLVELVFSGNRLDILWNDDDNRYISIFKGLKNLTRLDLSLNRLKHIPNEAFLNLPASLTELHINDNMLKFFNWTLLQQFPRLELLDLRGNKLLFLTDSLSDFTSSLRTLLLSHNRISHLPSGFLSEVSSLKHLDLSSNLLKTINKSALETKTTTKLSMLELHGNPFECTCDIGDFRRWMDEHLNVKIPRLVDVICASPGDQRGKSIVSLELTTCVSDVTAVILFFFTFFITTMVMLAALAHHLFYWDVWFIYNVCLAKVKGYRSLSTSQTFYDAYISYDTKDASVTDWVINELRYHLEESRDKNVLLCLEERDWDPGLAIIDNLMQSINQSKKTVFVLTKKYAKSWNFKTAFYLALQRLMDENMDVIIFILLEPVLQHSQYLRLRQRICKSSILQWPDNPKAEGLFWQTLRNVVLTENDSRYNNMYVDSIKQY
How it was run: (§1)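 HEK293 reporter lines stably co-transfected with the respective human TLR and an NF-κB/AP-1-driven secreted alkaline phosphatase gene, kept in selection medium. About 10^5 cells/ml were incubated with graded concentrations of stimuli. Supernatant sAP was read spectrophotometrically at 620 nm using a chromogenic substrate in detection medium. EC50 was taken as the arithmetic mean of quadruplicate samples.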

[1] = molecular target: T2, Toll-like receptor 8 (Homo sapiens) (UniProt Q9NR97); test: Agonist activity at human TLR8 expressed in HEK293 cells assessed as induction of NF-kappaB activity at 100 uM by secreted alkaline phosphatase reporter gene assay
T2 sequence (whole entry): T1 sequence (Q9NR97 whole entry)
How it was run: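 TLR8 reporter HEK293 cells carrying an NF-κB/AP-1-inducible secreted alkaline phosphatase were exposed to stimuli, with 100 µM as the top concentration tested. sAP released into the supernatant was read at 620 nm with a chromogenic substrate. Samples were run in quadruplicate.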

[2] = molecular target: Toll-like receptor 3 (Homo sapiens) (UniProt O15455); test: Agonist activity at human TLR3 expressed in HEK293 cells assessed as induction of NF-kappaB activity by secreted alkaline phosphatase reporter gene assay; how it was run: as §1
Chain of Toll-like receptor 3 (Homo sapiens) (O15455 whole entry): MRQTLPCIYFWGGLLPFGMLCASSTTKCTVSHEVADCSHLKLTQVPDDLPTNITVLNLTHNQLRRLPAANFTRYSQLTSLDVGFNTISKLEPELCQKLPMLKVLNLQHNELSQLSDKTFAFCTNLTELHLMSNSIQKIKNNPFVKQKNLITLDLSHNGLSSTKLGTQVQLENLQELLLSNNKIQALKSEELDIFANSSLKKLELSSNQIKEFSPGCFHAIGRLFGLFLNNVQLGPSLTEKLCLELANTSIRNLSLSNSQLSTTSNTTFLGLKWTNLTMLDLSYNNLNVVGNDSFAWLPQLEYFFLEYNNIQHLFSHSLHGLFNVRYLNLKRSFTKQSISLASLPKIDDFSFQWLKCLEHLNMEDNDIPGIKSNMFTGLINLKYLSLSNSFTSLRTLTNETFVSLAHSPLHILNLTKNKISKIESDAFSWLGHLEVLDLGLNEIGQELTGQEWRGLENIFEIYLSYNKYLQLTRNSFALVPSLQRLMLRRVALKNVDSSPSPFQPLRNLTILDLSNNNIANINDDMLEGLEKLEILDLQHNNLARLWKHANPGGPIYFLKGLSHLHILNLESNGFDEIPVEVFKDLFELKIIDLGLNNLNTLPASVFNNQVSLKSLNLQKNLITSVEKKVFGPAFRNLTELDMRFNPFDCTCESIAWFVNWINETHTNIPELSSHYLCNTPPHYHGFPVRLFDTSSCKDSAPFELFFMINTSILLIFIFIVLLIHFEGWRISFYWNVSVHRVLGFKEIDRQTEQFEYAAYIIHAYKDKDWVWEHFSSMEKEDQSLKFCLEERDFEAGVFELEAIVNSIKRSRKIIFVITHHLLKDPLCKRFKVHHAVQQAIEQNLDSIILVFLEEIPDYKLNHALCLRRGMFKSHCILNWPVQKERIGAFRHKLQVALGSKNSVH

[3] = molecular target: Toll-like receptor 2 (Homo sapiens) (UniProt O60603); test: Agonist activity at human TLR2 expressed in HEK293 cells assessed as induction of NF-kappaB activity by secreted alkaline phosphatase reporter gene assay; how it was run: as §1
Chain of Toll-like receptor 2 (Homo sapiens) (O60603 whole entry): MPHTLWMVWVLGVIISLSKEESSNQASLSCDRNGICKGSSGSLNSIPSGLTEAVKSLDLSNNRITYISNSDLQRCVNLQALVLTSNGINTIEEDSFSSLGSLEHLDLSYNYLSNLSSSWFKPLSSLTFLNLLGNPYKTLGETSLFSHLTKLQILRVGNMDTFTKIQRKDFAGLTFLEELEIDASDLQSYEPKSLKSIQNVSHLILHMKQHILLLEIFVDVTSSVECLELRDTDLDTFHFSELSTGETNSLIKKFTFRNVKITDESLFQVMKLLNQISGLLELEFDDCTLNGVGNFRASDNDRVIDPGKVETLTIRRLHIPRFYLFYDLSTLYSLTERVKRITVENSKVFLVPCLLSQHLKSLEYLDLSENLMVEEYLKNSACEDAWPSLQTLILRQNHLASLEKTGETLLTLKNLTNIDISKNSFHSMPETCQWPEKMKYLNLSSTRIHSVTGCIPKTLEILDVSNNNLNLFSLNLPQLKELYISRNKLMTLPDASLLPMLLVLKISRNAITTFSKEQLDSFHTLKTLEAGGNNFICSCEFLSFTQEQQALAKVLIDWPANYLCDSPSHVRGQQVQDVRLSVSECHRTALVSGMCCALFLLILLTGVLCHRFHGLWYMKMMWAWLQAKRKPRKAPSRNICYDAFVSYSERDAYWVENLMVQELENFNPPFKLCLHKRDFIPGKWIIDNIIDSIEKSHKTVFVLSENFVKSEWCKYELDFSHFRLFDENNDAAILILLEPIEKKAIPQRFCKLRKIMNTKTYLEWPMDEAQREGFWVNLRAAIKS

[4] = molecular target: T3, Toll-like receptor 7 (Homo sapiens) (UniProt Q9NYK1); test: Agonist activity at human TLR7 expressed in HEK293 cells assessed as induction of NF-kappaB activity by secreted alkaline phosphatase reporter gene assay; how it was run: as §1
T3 sequence (whole entry): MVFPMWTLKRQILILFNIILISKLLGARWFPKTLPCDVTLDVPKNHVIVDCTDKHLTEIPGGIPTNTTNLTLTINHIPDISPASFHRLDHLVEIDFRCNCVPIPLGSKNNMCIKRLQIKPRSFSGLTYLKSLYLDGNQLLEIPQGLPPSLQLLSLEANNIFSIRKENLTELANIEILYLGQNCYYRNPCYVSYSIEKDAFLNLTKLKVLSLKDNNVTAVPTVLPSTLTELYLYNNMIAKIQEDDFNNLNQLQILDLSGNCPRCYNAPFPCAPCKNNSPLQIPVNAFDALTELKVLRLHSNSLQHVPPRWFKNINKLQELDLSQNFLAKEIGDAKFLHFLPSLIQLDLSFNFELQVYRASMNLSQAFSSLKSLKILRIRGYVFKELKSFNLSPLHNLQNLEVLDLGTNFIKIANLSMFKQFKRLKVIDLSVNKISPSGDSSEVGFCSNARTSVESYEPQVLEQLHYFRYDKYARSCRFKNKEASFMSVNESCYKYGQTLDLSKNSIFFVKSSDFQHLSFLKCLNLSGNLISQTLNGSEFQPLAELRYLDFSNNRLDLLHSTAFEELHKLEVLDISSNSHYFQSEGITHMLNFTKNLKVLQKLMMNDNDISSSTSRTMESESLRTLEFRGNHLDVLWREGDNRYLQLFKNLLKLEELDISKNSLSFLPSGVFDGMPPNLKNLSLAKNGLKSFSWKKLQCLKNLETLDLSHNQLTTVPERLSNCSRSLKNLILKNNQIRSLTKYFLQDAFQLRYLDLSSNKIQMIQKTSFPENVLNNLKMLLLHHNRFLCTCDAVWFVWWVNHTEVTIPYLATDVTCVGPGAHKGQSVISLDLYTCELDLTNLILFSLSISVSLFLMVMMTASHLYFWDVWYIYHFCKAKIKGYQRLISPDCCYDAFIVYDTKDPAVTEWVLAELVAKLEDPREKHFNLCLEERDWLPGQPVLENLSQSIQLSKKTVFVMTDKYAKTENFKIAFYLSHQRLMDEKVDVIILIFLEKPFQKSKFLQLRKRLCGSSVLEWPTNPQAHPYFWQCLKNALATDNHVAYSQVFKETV

[5] = molecular target: Toll-like receptor 4 (Homo sapiens) (UniProt O00206); test: Agonist activity at human TLR4 expressed in HEK293 cells assessed as induction of NF-kappaB activity by secreted alkaline phosphatase reporter gene assay; how it was run: as §1
Chain of Toll-like receptor 4 (Homo sapiens) (O00206 whole entry): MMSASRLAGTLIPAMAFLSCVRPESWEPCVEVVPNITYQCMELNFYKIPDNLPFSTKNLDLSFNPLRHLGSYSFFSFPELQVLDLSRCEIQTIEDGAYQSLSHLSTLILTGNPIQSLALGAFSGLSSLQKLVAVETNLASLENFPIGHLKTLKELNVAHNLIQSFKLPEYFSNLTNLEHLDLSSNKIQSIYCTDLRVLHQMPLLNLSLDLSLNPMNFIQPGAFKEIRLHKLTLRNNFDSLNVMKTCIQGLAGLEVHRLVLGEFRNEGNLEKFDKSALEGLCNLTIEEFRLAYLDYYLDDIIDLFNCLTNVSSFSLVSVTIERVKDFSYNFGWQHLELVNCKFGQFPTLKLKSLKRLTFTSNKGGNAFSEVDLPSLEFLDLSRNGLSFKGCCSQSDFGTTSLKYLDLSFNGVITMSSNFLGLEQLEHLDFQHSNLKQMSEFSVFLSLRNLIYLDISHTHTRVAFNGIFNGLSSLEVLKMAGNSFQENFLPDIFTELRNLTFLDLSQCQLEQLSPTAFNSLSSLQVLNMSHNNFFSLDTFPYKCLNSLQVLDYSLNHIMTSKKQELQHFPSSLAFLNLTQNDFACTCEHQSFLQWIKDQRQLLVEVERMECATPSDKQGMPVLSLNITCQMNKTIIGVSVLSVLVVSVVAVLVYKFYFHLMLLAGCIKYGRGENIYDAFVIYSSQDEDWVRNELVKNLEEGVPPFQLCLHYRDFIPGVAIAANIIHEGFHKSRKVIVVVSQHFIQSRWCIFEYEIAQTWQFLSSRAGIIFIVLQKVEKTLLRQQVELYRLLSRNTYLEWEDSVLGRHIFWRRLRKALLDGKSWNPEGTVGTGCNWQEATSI

[6] = molecular target: T4, Toll-like receptor 9 (Homo sapiens) (UniProt Q9NR96); test: Agonist activity at human TLR9 expressed in HEK293 cells assessed as induction of NF-kappaB activity by secreted alkaline phosphatase reporter gene assay; how it was run: as §1
T4 sequence (whole entry): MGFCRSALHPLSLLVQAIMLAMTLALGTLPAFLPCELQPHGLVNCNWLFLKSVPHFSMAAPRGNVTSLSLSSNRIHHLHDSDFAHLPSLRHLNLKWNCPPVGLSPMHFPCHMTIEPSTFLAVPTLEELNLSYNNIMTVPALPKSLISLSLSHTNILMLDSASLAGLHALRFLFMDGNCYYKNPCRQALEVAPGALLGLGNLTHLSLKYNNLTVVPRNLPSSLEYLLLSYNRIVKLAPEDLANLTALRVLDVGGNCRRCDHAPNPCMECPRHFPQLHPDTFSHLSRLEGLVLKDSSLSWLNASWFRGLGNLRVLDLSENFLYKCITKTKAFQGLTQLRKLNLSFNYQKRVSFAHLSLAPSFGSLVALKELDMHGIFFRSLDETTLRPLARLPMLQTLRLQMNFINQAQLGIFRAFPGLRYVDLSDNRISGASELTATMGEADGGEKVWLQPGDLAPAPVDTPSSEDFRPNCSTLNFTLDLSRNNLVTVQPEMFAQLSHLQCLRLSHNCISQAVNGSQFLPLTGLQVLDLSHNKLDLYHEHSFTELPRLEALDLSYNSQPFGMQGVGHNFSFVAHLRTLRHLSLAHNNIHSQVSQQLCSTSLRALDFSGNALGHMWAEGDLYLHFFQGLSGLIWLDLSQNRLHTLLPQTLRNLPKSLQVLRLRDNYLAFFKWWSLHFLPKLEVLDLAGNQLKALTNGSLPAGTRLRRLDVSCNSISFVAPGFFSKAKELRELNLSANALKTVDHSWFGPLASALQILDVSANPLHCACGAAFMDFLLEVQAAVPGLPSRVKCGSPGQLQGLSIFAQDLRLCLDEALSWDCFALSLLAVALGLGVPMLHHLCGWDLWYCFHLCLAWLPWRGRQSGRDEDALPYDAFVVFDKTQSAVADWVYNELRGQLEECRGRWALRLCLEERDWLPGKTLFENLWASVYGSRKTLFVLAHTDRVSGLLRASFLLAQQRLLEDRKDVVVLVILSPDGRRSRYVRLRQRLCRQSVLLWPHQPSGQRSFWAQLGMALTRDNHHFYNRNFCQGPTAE

[7] = molecular target: Toll-like receptor 5 (Homo sapiens) (UniProt O60602); test: Agonist activity at human TLR5 expressed in HEK293 cells assessed as induction of NF-kappaB activity by secreted alkaline phosphatase reporter gene assay; how it was run: as §1
Chain of Toll-like receptor 5 (Homo sapiens) (O60602 whole entry): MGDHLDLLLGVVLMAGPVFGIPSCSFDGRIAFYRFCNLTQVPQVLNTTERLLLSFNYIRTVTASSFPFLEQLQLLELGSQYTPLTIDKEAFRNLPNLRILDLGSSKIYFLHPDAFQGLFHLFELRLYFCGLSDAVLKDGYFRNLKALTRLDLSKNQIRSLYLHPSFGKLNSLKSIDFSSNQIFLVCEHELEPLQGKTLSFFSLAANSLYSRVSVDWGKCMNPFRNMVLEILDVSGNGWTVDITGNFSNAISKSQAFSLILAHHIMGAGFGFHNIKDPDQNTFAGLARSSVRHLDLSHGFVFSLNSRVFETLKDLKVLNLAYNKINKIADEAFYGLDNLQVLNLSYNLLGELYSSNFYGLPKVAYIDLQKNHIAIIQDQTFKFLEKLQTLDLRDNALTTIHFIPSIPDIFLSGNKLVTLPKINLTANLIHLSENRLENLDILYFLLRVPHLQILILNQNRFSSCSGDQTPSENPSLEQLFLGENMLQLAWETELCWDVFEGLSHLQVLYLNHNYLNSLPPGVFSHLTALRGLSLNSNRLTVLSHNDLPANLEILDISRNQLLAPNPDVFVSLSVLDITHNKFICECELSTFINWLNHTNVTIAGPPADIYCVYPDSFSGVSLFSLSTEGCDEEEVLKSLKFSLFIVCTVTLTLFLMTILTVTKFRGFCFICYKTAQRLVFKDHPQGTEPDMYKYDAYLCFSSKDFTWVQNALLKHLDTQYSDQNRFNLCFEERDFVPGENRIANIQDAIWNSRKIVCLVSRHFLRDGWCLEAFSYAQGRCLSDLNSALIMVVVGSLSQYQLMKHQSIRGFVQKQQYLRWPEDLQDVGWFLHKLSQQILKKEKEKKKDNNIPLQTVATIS

| Structure (SMILES) | Activity [1] | also measured |
| --- | --- | --- |
| CCCCCNc1nc(N)nc(C)c1I | – | EC50 (Toll-like receptor 8): 3.7 µM |
| CCCCNc1cc(N)nc(N)n1 | inactive | – |
| CCCCCc1nc(N)nc(C)c1I | inactive | – |
| CCCCNc1nc(N)nc(-c2ccccc2)c1I | inactive | – |
| CCCNc1nc(N)nc(C)c1I | inactive | – |
| CCCCNc1nc(N)nc(C)c1Br | – | EC50 (Toll-like receptor 8): 8.5 µM |
| CCCCN(C)c1nc(N)nc(C)c1I | inactive | – |
| CCCCNc1nc(N)nc(-c2ccccc2)c1CCCN | inactive | – |
| CCCCNc1nc(N)nc(C)c1Cl | – | EC50 (Toll-like receptor 8): 20 µM |
| CCCCNc1nc(N)nc(N)c1I | inactive | – |
| CCCCNc1cc(Cl)nc(N)n1 | inactive | – |
| CCCCSc1nc(N)nc(C)c1I | inactive | – |
| CCCCNc1nc(N)nc(OC)c1I | inactive | – |
| CCCC#Cc1cc(C)nc(N)n1 | inactive | – |
| CCCCCc1cc(C)nc(N)n1 | inactive | – |
| CCCCCCNc1nc(N)nc(C)c1I | inactive | – |
| CCCCNc1nc(N)nc(C)c1F | – | EC50 (Toll-like receptor 8): 34 µM |
| CCCCNc1nc(N)nc(C)c1CCCN | – | Activity [2]: inactive; Activity [3]: inactive; Activity [4]: inactive; Activity [5]: inactive; Activity [6]: inactive; Activity [7]: inactive |
| CCCCNc1nc(N)nc(C)c1Cc1ccccc1 | – | EC50 (Toll-like receptor 8): 1.2 µM |
| CCCCOc1nc(N)nc(C)c1I | inactive | – |
| CCCCN(Cc1ccccc1)c1nc(N)nc(C)c1I | inactive | – |
| CCCCNc1nc(N)nc(C)c1CCCCCN | – | EC50 (Toll-like receptor 8): 0.3 µM |
| CCCCNc1cc(C)nc(N)n1 | – | Activity [2]: inactive; Activity [3]: inactive; Activity [4]: inactive; Activity [5]: inactive; Activity [6]: inactive; Activity [7]: inactive |
| CCCCNc1cc(OC)nc(N)n1 | inactive | – |
| CCCCNc1nc(N)ncc1I | inactive | – |
| CCCCNc1nc(N)nc(Cl)c1I | inactive | – |

From ChEMBL document CHEMBL4428062, “Human Toll-like Receptor (TLR) 8-Specific Agonistic Activity in Substituted Pyrimidine-2,4-diamines” (J Med Chem, 2016)
